This is an account of results in ChEMBL document CHEMBL1126681, “Novel acyclonucleotides: synthesis and antiviral activity of alkenylphosphonic acid derivatives of purines and a pyrimidine” (J Med Chem, 1993).

Values after ≈ are worked out from the molar mass of the structure shown. Active and inactive are the calls of the source. The calls are words filed in the database; no cut-off is given here.

Broadly, the pKa is the pH at which an ionisable group is half protonated. The IC50 is the concentration needed to halve the response being measured. A lower IC50 goes with greater potency in that assay.

Data set [1] concerns Visna-maedi virus. Put plainly: Compound was evaluated for anti-retrovirus activity against Visna virus (K184) strain in infected sheep choroid plexus cells; Not active. The format is functional, organism-based.
The nature of data set [2]: Second dissociation constant was determined. The format is ADME.
The test system of data set [3] is Human alphaherpesvirus 2. Briefly: Compound was evaluated for anti-herpesvirus activity against Herpes simplex virus-2 (MS) strain; Not active. The format is functional, organism-based. Put shortly: (§1)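 Plaque-reduction assay in human fibroblast (MRC-5) cells infected with virus. IC50 is the compound concentration that halves the plaque count.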
The test system of data set [4] is MRC5. Put plainly: Compound was evaluated for the inhibition of cell replication of human fibroblast (MRC-5) cells. Format: functional. The following applies: read-out: CD50 (the source's name). Put shortly: (§2)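 Cytotoxicity in uninfected cells, measured as inhibition of DNA synthesis by [3H]thymidine incorporation. CD50 is the concentration giving 50% inhibition of cell replication.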

In data set [5] the test system is Cytomegalovirus. Briefly: Compound was evaluated for anti-herpesvirus activity against Cytomegalovirus (AD169) strain plaques in infected human fibroblast (MRC-5) cells. The format is functional, organism-based. The following applies: Human betaherpesvirus 5, MRC5. Put shortly:
as §1

Data set [6] has as its system Human alphaherpesvirus 3. Briefly: Compound was evaluated for anti-herpesvirus activity against Varicella Zoster virus (Ellen) strain; Not active. The format is functional, organism-based. Put shortly: as §1
The nature of data set [7]: Compound was evaluated for the inhibition of cell replication sheep choroid plexus (SCP) cells. The format is functional. The following applies: Ovis aries; read-out: CD50 (the source's name). Put shortly: as §2
The test system of data set [8] is Visna-maedi virus. Briefly: Compound was evaluated for anti-retrovirus activity against Visna virus (K184) strain in infected sheep choroid plexus cells. The format is functional. Put shortly:
(§3)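 Infected sheep choroid plexus (SCP) cells. MIC is the lowest concentration that completely prevents virus cytopathic effect.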

Data set [9] concerns Human alphaherpesvirus 1. Put plainly: Compound was evaluated for anti-herpesvirus activity against Herpes simplex virus-1 (SC16) strain; Not active. The format is functional, organism-based.
Data set [10] has as its system Human immunodeficiency virus 1. Briefly: Compound was evaluated for anti-retrovirus activity against HIV-1 (D34) Diagen strain; Not active. Format: functional, organism-based.
Data set [11] deals with Human alphaherpesvirus 3. Briefly: Compound was evaluated for anti-herpesvirus activity against Varicella Zoster virus (Ellen) strain. The format is functional, organism-based. Put shortly: as §1
The test system of data set [12] is Human alphaherpesvirus 2. Put plainly: Compound was evaluated for anti-herpesvirus activity against Herpes simplex virus-2 (MS) strain. The format is functional, organism-based. Put shortly:
as §1

Data set [13] relates to Human alphaherpesvirus 1. Briefly: Compound was evaluated for anti-herpesvirus activity against Herpes simplex virus-1 (SC16) strain. The format is functional, organism-based.
The test system of data set [14] is Cytomegalovirus. Briefly: Compound was evaluated for anti-herpesvirus activity against Cytomegalovirus (AD169) strain plaques in infected human fibroblast (MRC-5) cells. The following applies: Human betaherpesvirus 5, MRC5. Format: functional, organism-based. Put shortly: as §1
Data set [15] concerns MRC5. Put plainly: Compound was evaluated for the inhibition of cell replication of human fibroblast (MRC-5) cells. The format is functional. The following applies: read-out: CD50 (the source's name). Put shortly:
as §2

The test system of data set [16] is PBL. Put plainly: Compound was evaluated for the inhibition of cell replication human peripheral blood lymphocytes (PBL's). The following applies: read-out: CD50 (the source's name). Format: functional. Put shortly:
as §2

For data set [17], the system named is Visna-maedi virus. Put plainly: Compound was evaluated for anti-retrovirus activity against Visna virus (K184) strain in infected sheep choroid plexus cells. The format is functional. Put shortly:
as §3

A short description of data set [18]: Compound was evaluated for the inhibition of cell replication sheep choroid plexus (SCP) cells. Format: functional. The following applies: Ovis aries; read-out: CD50 (the source's name). Put shortly: as §2
Data set [19] is described as follows: Compound was evaluated for the inhibition of cell replication human peripheral blood lymphocytes (PBL's). Format: functional. The following applies: read-out: CD50 (the source's name). Put shortly: as §2
Data set [20] deals with Human immunodeficiency virus 1. Briefly: Compound was evaluated for anti-retrovirus activity against HIV-1 (D34) Diagen strain. The format is functional, organism-based.
For data set [21], the system named is Cytomegalovirus. Put plainly: Compound was evaluated for anti-herpesvirus activity against Cytomegalovirus (AD169) strain plaques in infected human fibroblast (MRC-5) cells; Not active. Format: functional, organism-based. Put shortly:
as §1

Data set [22] relates to Cytomegalovirus. Put plainly: Compound was evaluated for anti-herpes virus activity against Cytomegalovirus (AD169) strain plaques in infected human fibroblast (MRC-5) cells; Not active. Format: functional, organism-based. Put shortly:
as §1

A short description of data set [23]: Compound was evaluated for the inhibition of DNA synthesis in uninfected cells. The format is functional. The conditions noted are these: read-out: CD50 (the source's name). Put shortly:
as §2

Data set [24] relates to Human alphaherpesvirus 3. Put plainly: Compound was evaluated for anti-herpesvirus activity against Varicella Zoster virus (Ellen) strain. The format is functional, organism-based. Put shortly: as §1
Data set [25] has as its system Human alphaherpesvirus 2. Briefly: Compound was evaluated for anti-herpesvirus activity against Herpes simplex virus-2 (MS) strain. Format: functional, organism-based. Put shortly: as §1
Data set [26] concerns Human alphaherpesvirus 1. Put plainly: Compound was evaluated for anti-herpesvirus activity against Herpes simplex virus-1 (SC16) strain. The format is functional, organism-based.

Turning to `Nc1nc2c(ncn2CC/C=C\P(=O)(O)O)c(=O)[nH]1`, the MIC entry in data set [1] was “inactive”.
For `Nc1nc(O)c2ncn(OC(/C=C/P(=O)(O)O)CO)c2n1` (stereo not drawn), the MIC entry in data set [1] was “inactive”. The pKa in [2] (read-out: pKa E2) came to 6.6.
Consider `Nc1nc(O)c2ncn(OCC/C=C\P(=O)(O)O)c2n1`, for which the half-maximal inhibitory concentration (IC50) entry is “Not Active” in data set [3]; 178 µM in data set [5]; “Not Active” in data set [6]; “Not Active” in data set [9]; “Not Active” in [10]. Moreover, the values for the CC50 in data set [4] and in [7] were 26 µM and 11.7 µM, respectively. Moreover, in data set [8], the MIC was 0.1 µM (≈ 0.0301 µg/mL).
Regarding `Nc1ccn(OC(/C=C/P(=O)(O)O)CO)c(=O)n1` (stereo not drawn), the MIC entry in [1] was “inactive”.
As to `Nc1nc(O)c2ncn(CC(/C=C/P(=O)(O)O)CO)c2n1` (stereo not drawn), the CC50 in data set [4] came to 20 µM. Further, the IC50 in data set [11] was 17 µM; in [12], 66 µM; in [13] it was 60 µM; in data set [14], less than 9 µM; in data set [10], “Not Active”.
Turning to `Cc1cn([C@H]2C[C@H](N=[N+]=[N-])[C@@H](CO)O2)c(=O)[nH]c1=O` [ZIDOVUDINE], the CC50 in [15] is 72 µM; in data set [16] it was 13 µM; in data set [18], more than 370 µM. Also, the MIC in data set [17] is 5.6 µM (≈ 1.5 µg/mL).
`Nc1nc(O)c2ncn(OCC/C=C/P(=O)(O)O)c2n1`: the CC50 in data set [4] was determined as 0.1 µM; in [19], 0.23 µM; in data set [7] it was 0.13 µM. Further, the IC50 in [11] was less than 10 µM; in [12], less than 10 µM; in [13], less than 10 µM; in data set [20], 0.1 µM; in data set [14], 0.53 µM. The MIC in [8] is less than 0.01 µM.
Consider `Nc1ncnc2c1ncn2CC/C=C/P(=O)(O)O`, for which the half-inhibitory concentration (IC50) entry in data set [3], in data set [6], in data set [9], in [21] and in data set [10] was “Not Active” in each case. Also, the CC50 in data set [4] amounted to 260 µM; in [7] it was 137 µM. Also, the MIC in data set [8] stood at 20 µM (≈ 5.38 µg/mL).
`Nc1nc(N)c2ncn(CC/C=C/P(=O)(O)O)c2n1`: the IC50 result in data set [3] was “Not Active”; in [20], 9.8 µM; in data set [22] it was “Not Active”; in [6], “Not Active”; in [9] it was “Not Active”. The CC50 amounted to 222 µM in [4] and 95 µM in data set [7]. Besides, the MIC in [8] stood at 2.1 µM (≈ 0.597 µg/mL).
The compound `Nc1nc2c(ncn2CCOCP(=O)(O)O)c(=O)[nH]1` [GS-438] showed a pKa in data set [2] of 6.5. Moreover, the CC50 in data set [23] worked out at 8.6 µM.
Take `Nc1ncnc2c1ncn2OCCOCP(=O)(O)O`: the CC50 in data set [4] and in data set [7] was 173 µM in each case. For the same compound, the IC50 in [11] was 280 µM; in [12] it was 270 µM; in data set [20], 0.24 µM; in data set [9], “Not Active”; in data set [21], “Not Active”. Moreover, the MIC in [8] stood at 8 µM (≈ 2.31 µg/mL).
On to `Nc1ncnc2c1ncn2CC(/C=C/P(=O)(O)O)CO` (stereo not drawn), for which the CC50 in data set [4] was 189 µM. Further, the IC50 was 16 µM in data set [11]; 91 µM in [12]; 137 µM in data set [13]; 35 µM in [14]; “Not Active” in [10].
`Nc1ncnc2c1ncn2CC/C=C\P(=O)(O)O`: the MIC result in data set [1] is “inactive”.
Take `Nc1ncnc2c1ncn2OCC/C=C/P(=O)(O)O`: the IC50 entry in data set [3] is “Not Active”; in data set [20] it was 10.2 µM; in data set [6], “Not Active”; in data set [9] it was “Not Active”; in data set [21], “Not Active”. The CC50 in data set [4] is 330 µM; in data set [19] it was 130 µM. Moreover, the MIC in [8] came out at 82 µM (≈ 23.4 µg/mL).
With `Nc1ncnc2c1ncn2OC(/C=C/P(=O)(O)O)CO` (stereo not drawn), the MIC result in data set [1] is “inactive”.
Regarding `Nc1nc(O)c2ncn(CC/C=C/P(=O)(O)O)c2n1`, the CC50 in data set [4] turned out to be 4.5 µM; in data set [7], 1.3 µM. Also, the IC50 is 190 µM in data set [11]; 90 µM in [12]; 52 µM in data set [14]; “Not Active” in data set [9]; “Not Active” in [10]. The same compound gave an MIC in data set [8] of 0.35 µM (≈ 0.0998 µg/mL).
In the case of `Nc1nc(O)c2ncn(OCC(/C=C/P(=O)(O)O)CO)c2n1` (stereo not drawn), the CC50 in data set [4] is 19 µM. Besides, the IC50 in data set [11] came out at 15 µM; in [12], 177 µM; in data set [13] it was 295 µM; in [20], 8.9 µM; in [14], 44 µM.
On to `C=C(/C=C/P(=O)(O)O)Cn1cnc2c(O)nc(N)nc21`, for which the MIC entry in data set [1] is “inactive”.
With `Nc1nc2c(ncn2COCCO)c(=O)[nH]1` [ACYCLOVIR], the CC50 in data set [15] is 355 µM. The IC50 was determined as 21 µM in data set [24], 4.3 µM in data set [25], 3.9 µM in [26] and 93 µM in [5].
